According to ChEMBL document CHEMBL2429760, “Synthesis and structure evaluation of new complex butylarylpiperazin-1-yl derivatives” (Med Chem Res, 2013):

Tests used:
[1] = system: Human immunodeficiency virus 1; experiment: Antiviral activity against Human immunodeficiency virus 1 3B infected in human MT4 cells assessed as inhibition of virus-induced cytopathogenicity after 4 days by MTT assay; format: functional, organism-based; settings: MT4, 96 h
Method in brief: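 MT-4 cells (1 × 10^4 per well) in RPMI with or without serial compound dilutions, acutely infected with HIV-1 at m.o.i. 0.01 (100 CCID50). After 4-day incubation at 37 °C, protection from virus-induced cytopathogenicity was read as cell viability by MTT. Compounds were made as 100 mM DMSO stocks and diluted in medium.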

[2] = Cytotoxicity against human MT4 cells after 96 hrs by MTT assay; format: cell-based
Method in brief: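 Exponentially growing MT-4 cells seeded at 1 × 10^5 cells/ml in RPMI-1640 with 10 % FBS and penicillin/streptomycin. Incubated at 37 °C, 5 % CO2, with or without serial compound dilutions (100 mM DMSO stocks diluted in medium), run in parallel with the antiviral test. Viability by MTT after 96 h.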

Structure (SMILES)	EC50 [1] [µM]	CC50 at 96 h [2] [µM]
O=c1c2ccccc2c2c(-c3ccccc3)c3c(=O)n(CCCCN4CCN(CCc5ccccc5C(F)(F)F)CC4)c(=O)c3c(-c3ccccc3)c12	> 9	9
O=c1c2ccccc2c2c(-c3ccccc3)c3c(=O)n(CCCCN4CCN(c5ccc(Cl)cc5)CC4)c(=O)c3c(-c3ccccc3)c12	> 100	> 100
O=c1[nH]c(=O)c2c(-c3ccccc3)c3c(c(-c4ccccc4)c12)c(=O)c1ccccc13	> 9	–
O=c1c2ccccc2c2c(-c3ccccc3)c3c(=O)n(CCCCN4CCN(c5ccccc5)CC4)c(=O)c3c(-c3ccccc3)c12	> 100	> 100
O=c1c2ccccc2c2c(-c3ccccc3)c3c(=O)n(CCCCN4CCN(c5ccccn5)CC4)c(=O)c3c(-c3ccccc3)c12	> 100	> 100
O=c1c2ccccc2c2c(-c3ccccc3)c3c(=O)n(CCCCN4CCN(c5ccccc5F)CC4)c(=O)c3c(-c3ccccc3)c12	> 100	> 100
O=c1c2ccccc2c2c(-c3ccccc3)c3c(=O)n(CCCCN4CCN(c5ccccc5Cl)CC4)c(=O)c3c(-c3ccccc3)c12	> 100	> 100
O=c1c2ccccc2c2c(-c3ccccc3)c3c(=O)n(CCCCN4CCN(c5ccc(F)cc5)CC4)c(=O)c3c(-c3ccccc3)c12	> 100	> 100
